Experimental findings from ChEMBL document CHEMBL5257098, “Development and Characterization of Fluorescent Probes for the G Protein-Coupled Receptor 35” (ACS Med Chem Lett, 2023) are described below.

In general, IC50 refers to the concentration that inhibits the measured activity by half. As usually defined, the Kd is the constant that tells how readily two partners part at equilibrium. The EC50 is the concentration giving half of the maximal effect. Low readings indicate a more potent agent, high ones a less potent agent. By Ki is commonly meant the equilibrium dissociation constant of an inhibitor or competing ligand from its target.

The source made the active and inactive calls. The calls are words filed in the database; no cut-off is given here.

Assay [1] has as its target T1, G-protein coupled receptor 35 (Homo sapiens, UniProt Q9HC97). Put plainly: Agonist activity at GPR-35 in human HT-29 cells assessed as desensitization of zaprinast induced DMR response incubated for 1 hr followed by zaprinast stimulation. The format is cell-based.
In assay [2] the target is T1, G-protein coupled receptor 35. Description: Binding affinity to Nluc-fused human GPR35 expressed in CHO-K1 cells using furimazine as substrate incubated for 30 mins in presence of zaprinast followed by substrate addition by […] equilibrium binding assay. The format is cell-based. In outline: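 CHO-K1 cells were transfected with human GPR35 carrying an N-terminal nano-luciferase tag. Fluorescent probes were added at varying concentrations for saturation BRET binding. […] Kd was derived from the data. Values are mean ± SD of three independent measurements, each in triplicate.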

Assay [3] shares this target. Description: Agonist activity at GPR-35 in human HT-29 cells by DMR assay. The assay is classed as cell-based. In outline: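 Label-free DMR was recorded in HT-29 cells endogenously expressing GPR35 across a range of probe concentrations. EC50 was taken from concentration–response curves. Values are mean ± SD of two independent measurements, each with four replicates.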

For assay [4] the target is unchanged. Description: Agonist activity at GPR-35 in human HT-29 cells assessed as DMR response in presence of ML-145.
For assay [5] the target is unchanged. Put plainly: Agonist activity at human GPR-35 over expressed in CHO-K1 cells incubated for 1 hr followed by zaprinast stimulation by DMR assay. The assay is classed as cell-based. The settings on record: filed as agonist.
Assay [6] shares this target. Put plainly: Reversible binding affinity to Nluc-fused human GPR35 expressed in CHO-K1 cells using furimazine as substrate incubated for 10 mins followed by addition of ML145 by kinetic assay. The assay is classed as cell-based. The note with it: filed as agonist. Put shortly: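 Kinetic BRET binding used CHO-K1 cells expressing NLUC-tagged human GPR35. The BRET emission ratio was followed after adding probe (5 nM). 10 min later, ML-145 (10 μM) was added to dissociate the probe.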

For assay [7] the target is unchanged. Description: Competitive binding affinity to Nluc-fused human GPR35 expressed in CHO-K1 cells assessed as inhibition constant using furimazine as substrate incubated for 30 mins followed by substrate addition by in presence of 10-(4-(2-(4-(4-((2,8-dicarboxy-6-hydroxy-10-methylpyrido[3,2-g]quinolin-4-yl)oxy)butyl)-1H-1,2,3-triazol-1-yl)ethoxy)phenyl)-5,5-difluoro-2,7,9-trimethyl-5H-imidazo[1,2-c]pyrrolo[2,1-f][ …. The assay is classed as cell-based.

Assay [8] shares this target. Description: Agonist activity at GPR-35 in human HT-29 cells incubated for 1 hr by DMR assay. The assay is classed as cell-based.

T1 sequence (Q9HC97 whole entry, the tested form may be a part): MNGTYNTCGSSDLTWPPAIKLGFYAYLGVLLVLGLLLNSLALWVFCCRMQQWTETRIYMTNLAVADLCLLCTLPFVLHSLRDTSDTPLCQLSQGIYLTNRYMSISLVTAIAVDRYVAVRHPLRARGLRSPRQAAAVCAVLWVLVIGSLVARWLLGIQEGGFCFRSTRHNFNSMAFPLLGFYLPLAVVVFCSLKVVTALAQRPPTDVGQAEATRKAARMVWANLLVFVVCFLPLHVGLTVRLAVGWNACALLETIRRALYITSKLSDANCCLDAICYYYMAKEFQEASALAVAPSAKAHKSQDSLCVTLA

As to `CC1=CC(C)=[N+]2C1=C(c1ccc(OCCn3cc(CCCCOc4cc(C(=O)O)nc5c(C)c6nc(C(=O)O)cc(O)c6cc45)nn3)cc1)c1nc(C)cn1[B-]2(F)F`, the IC50 in assay [1] is 9.4 nM; in assay [4] it was 542 nM. Also, the Kd in assay [2] was determined as 3.9 nM. In addition, a half-maximal response in assay [3] (EC50) required 49.5 nM. Moreover, the outcome in assay [5] and in assay [6] was Active.
For `O=C(O)c1cc(C(=O)O)c2c(n1)C(=O)C(=O)c1cc(C(=O)O)[nH]c1-2` [PYRROLOQUINOLINE QUINONE], the Ki in assay [7] came to 332 nM.
Turning to `O=C(O)c1cc2cc(Br)c(O)c(Br)c2oc1=O`, the Ki in assay [7] is 352 nM.
As for `COc1ccc(C(=O)Nc2cc(Br)ccc2-c2nnn[nH]2)cc1`, the Ki in assay [7] is 10 nM.
Turning to `CC1=CC(C)=[N+]2C1=C(c1ccc(OCCn3cc(CCOCCOc4cc(C(=O)O)nc5c(C)c6nc(C(=O)O)cc(O)c6cc45)nn3)cc1)c1nc(C)cn1[B-]2(F)F`, the IC50 is 7.8 nM in assay [1] and 769 nM in assay [4]. In addition, in assay [2], the Kd came out at 17.9 nM. In addition, in assay [3], it took 58.8 nM to reach a half-maximal effect (EC50). Further, the result in assay [5] was Active.
In the case of `Cc1c2[nH]c(C(=O)O)cc(=O)c2cc2c(=O)cc(C(=O)O)[nH]c12`, in assay [7], the Ki is 6 nM.
Compound `O=c1oc2c([N+](=O)[O-])c(O)c(Br)cc2cc1-c1nnn[nH]1` returned an EC50 in assay [8] of 6 nM. The Ki in assay [7] came out at 51 nM.
Take `COC(=O)c1cnn(-c2ccc(F)cc2F)c1/C=N/NC(=S)NC(C)(C)C`: the Ki in assay [7] turned out to be 236 nM.
For the compound `CC1=CC(C)=[N+]2C1=C(c1ccc(OCCn3cc(CCCCCOc4cc(C(=O)O)nc5c(C)c6nc(C(=O)O)cc(O)c6cc45)nn3)cc1)c1nc(C)cn1[B-]2(F)F`, the figures for the half-maximal inhibitory concentration (IC50) in assay [1] and in assay [4] were 5.6 nM and 398 nM, respectively. The Kd in assay [2] came to 8.3 nM. The same compound displayed an EC50 in assay [3] of 42.2 nM. Also, the outcome in assay [5] was Active.
Consider `CC1=CC(C)=[N+]2C1=C(c1ccc(OCCn3cc(CCCOc4cc(C(=O)O)nc5c(C)c6nc(C(=O)O)cc(O)c6cc45)nn3)cc1)c1nc(C)cn1[B-]2(F)F`, for which the IC50 stood at 9.6 nM in assay [1] and 1030 nM in assay [4]. Also, the Kd in assay [2] came out at 7.4 nM. Moreover, in assay [3], the EC50 came out at 80.8 nM. Besides, in assay [5], the result was Active.
Turning to `O=C(O)c1cc(=O)c2c(OCC(O)COc3cccc4oc(C(=O)O)cc(=O)c34)cccc2o1` [CROMOLYN], the Ki in assay [7] is 2970 nM.
